Calls of active or inactive are those of the source. The calls are words filed in the database; no cut-off is given here.
Experiments:
[1] = biological target: T1, Protein arginine N-methyltransferase 1 (Rattus norvegicus, UniProt Q63009); experiment: Inhibition of rat His-tagged PRMT1 (11 to 353 residues) expressed in Escherichia coli BL21(DE3) using biotinylated H4 peptide (1 to 21 residues) as substrate preincubated for 15 mins followed by substrate addition measured after 60 mins in presence of [3H]SAM by microbeta counting method
T1 sequence (Q63009 whole entry, the tested form may be a part): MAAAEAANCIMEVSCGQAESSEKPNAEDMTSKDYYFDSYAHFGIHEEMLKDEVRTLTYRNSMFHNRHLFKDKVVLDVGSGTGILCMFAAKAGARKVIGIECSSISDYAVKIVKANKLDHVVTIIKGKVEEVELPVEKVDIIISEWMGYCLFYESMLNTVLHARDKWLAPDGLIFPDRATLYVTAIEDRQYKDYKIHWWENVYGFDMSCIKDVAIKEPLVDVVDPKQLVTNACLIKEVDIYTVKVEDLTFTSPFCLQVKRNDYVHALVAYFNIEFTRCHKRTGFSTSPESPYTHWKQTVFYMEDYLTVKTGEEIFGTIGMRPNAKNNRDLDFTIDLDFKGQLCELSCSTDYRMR
How it was run: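 Radiometric assay in modified Tris buffer. His6-rPRMT1(11–353) preincubated with compound 15 min at RT, then substrate and [3H]-SAM added. Reaction 60 min at RT, stopped with cold stop solution, transferred to Flashplate for 60 min, washed with water/0.1% Tween-20, counted on Microbeta. IC50 from curve fit.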

[2] = biological target: T1, Protein arginine N-methyltransferase 1; experiment: Inhibition of rat His-tagged PRMT1 (11 to 353 residues) expressed in Escherichia coli BL21(DE3) incubated for 15 mins followed by substrate addition measured after 60 mins by AlphaLisa method
How it was run: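 AlphaLISA IC50 run. Compound dispensed to 1% DMSO final, enzyme in 1x assay buffer preincubated 15 min at room temperature. Substrate added and reacted 60 min at RT, then AlphaLISA bead mix added for 60 min at RT in subdued light. IC50 taken from the dose-response fit.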

[3] = biological target: Protein arginine N-methyltransferase 6 (Homo sapiens, UniProt Q96LA8); experiment: Inhibition of PRMT6 (unknown origin) incubated for 15 mins followed by substrate addition measured after 60 mins by AlphaLisa method
Protein arginine N-methyltransferase 6, sequence (Q96LA8 whole entry): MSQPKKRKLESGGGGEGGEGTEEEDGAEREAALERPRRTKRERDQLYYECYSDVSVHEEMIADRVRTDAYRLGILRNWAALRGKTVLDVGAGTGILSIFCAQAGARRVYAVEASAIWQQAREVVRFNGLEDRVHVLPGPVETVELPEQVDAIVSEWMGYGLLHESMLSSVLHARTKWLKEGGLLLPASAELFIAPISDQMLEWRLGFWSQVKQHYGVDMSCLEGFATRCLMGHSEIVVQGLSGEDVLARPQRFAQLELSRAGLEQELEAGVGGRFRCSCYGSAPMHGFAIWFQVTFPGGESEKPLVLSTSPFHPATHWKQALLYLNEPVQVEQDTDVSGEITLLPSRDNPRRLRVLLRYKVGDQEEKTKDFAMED
How it was run: (§1)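 AlphaLISA. Enzyme and substrate in 1x assay buffer, compound at 1% DMSO final. Enzyme preincubated with compound 15 min at room temperature, then substrate added. Reaction 60 min at room temperature, then bead mix added and incubated 60 min under subdued light before signal read.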

[4] = biological target: Histone-lysine N-methyltransferase EZH2 (Homo sapiens) (UniProt Q15910); experiment: Inhibition of EZH2 (unknown origin) at 50 uM incubated for 15 mins followed by substrate addition measured after 60 mins by radioisotope assay
Histone-lysine N-methyltransferase EZH2 (Homo sapiens), sequence (Q15910 whole entry, looked up): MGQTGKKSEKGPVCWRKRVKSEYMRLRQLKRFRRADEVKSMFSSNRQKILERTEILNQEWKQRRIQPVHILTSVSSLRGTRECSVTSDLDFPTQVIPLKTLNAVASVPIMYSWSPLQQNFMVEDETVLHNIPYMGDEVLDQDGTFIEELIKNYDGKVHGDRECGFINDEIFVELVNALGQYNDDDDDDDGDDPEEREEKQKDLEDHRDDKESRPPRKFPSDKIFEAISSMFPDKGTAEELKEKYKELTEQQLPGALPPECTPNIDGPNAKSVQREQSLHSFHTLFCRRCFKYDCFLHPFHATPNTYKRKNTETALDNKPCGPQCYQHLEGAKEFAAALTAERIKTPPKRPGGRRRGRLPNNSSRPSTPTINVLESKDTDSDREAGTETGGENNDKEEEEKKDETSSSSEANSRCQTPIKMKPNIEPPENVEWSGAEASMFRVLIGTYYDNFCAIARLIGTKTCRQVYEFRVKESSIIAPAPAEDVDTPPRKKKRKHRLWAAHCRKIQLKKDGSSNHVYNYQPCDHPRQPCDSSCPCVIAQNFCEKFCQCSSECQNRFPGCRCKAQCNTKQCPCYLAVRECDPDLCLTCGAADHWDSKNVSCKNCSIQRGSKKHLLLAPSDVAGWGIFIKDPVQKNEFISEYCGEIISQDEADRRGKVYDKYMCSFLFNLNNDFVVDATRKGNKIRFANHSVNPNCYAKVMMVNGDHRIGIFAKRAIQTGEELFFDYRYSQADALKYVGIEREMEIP

[5] = biological target: N-lysine methyltransferase SMYD2 (Homo sapiens) (UniProt Q9NRG4); experiment: Inhibition of SMYD2 (unknown origin) at 50 uM incubated for 15 mins followed by substrate addition measured after 240 mins by AlphaLisa method
N-lysine methyltransferase SMYD2 (Homo sapiens), sequence (Q9NRG4 whole entry): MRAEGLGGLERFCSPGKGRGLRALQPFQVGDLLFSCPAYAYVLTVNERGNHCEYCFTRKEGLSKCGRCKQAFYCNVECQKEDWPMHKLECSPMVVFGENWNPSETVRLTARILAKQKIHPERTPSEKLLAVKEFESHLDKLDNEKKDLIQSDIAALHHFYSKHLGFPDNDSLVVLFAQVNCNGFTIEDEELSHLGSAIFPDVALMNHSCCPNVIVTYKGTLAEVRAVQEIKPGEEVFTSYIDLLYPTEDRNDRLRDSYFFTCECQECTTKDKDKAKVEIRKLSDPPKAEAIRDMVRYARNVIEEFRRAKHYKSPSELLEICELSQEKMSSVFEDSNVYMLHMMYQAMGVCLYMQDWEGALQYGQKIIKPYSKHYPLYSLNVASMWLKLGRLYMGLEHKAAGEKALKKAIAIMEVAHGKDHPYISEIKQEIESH
How it was run: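 SMYD2 AlphaLISA at 50 and 100 µM compound, 1% DMSO final. Enzyme preincubated 15 min at RT, then substrate added and reacted 240 min at RT. Bead mix added and incubated 60 min at RT in subdued light before reading.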

[6] = biological target: Histone-lysine N-methyltransferase SUV39H1 (Homo sapiens) (UniProt O43463); experiment: Inhibition of SUV39H1 (unknown origin) at 50 uM incubated for 15 mins followed by substrate addition measured after 60 mins by AlphaLisa method
Histone-lysine N-methyltransferase SUV39H1 (Homo sapiens), sequence (O43463 whole entry): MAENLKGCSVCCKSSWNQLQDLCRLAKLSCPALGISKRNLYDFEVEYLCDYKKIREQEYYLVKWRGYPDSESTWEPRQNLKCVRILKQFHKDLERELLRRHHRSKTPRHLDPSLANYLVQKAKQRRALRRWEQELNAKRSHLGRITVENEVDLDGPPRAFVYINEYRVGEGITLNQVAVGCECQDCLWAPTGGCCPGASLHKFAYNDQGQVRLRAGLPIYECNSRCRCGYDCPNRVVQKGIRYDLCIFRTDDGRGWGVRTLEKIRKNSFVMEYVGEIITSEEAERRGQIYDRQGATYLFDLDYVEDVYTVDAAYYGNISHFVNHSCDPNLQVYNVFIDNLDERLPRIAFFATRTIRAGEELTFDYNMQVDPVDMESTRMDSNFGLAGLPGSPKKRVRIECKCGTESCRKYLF
How it was run: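 SUV39H1 AlphaLISA at 50 and 100 µM compound, 1% DMSO final. Enzyme preincubated 15 min at room temperature, substrate reaction 60 min at RT. Bead mix then added for 60 min at RT in subdued light before signal collection.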

[7] = biological target: Histone-lysine N-methyltransferase 2A (Homo sapiens) (UniProt Q03164); experiment: Inhibition of MLL1 (unknown origin) at 100 uM incubated for 15 mins followed by substrate addition measured after 60 mins by AlphaLisa method; how it was run: as §1
[8] = tested on: RCH-ACV; experiment: Cytotoxicity against human RCH-ACV cells assessed as decrease in cell viability after 96 hrs by Cell-Titer Glo assay; assay type: functional, cell-based
How it was run: (§2)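 Cells kept at 37°C, 5% CO2, exposed to compound or DMSO control for 96 h. Viability read by CellTiter-Glo luminescence after 2 min shaking to lyse and 10 min at room temperature. Triplicate wells, normalised to control cells. For long-term growth, log-phase seeding densities; cells counted and replated to the starting density with fresh compound on days 4 and 8.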

[9] = tested on: REH; experiment: Cytotoxicity against human REH cells assessed as decrease in cell viability after 96 hrs by Cell-Titer Glo assay; assay type: functional, cell-based; how it was run: as §2
[10] = tested on: U-937; experiment: Cytotoxicity against human U937 cells assessed as decrease in cell viability after 96 hrs by Cell-Titer Glo assay; assay type: functional, cell-based; how it was run: as §2
[11] = tested on: MV4-11; experiment: Antiproliferative activity against human MV4-11 cells assessed as decrease in cell viability at 0.1 to 1000 uM by Cell-Titer Glo assay; assay type: functional, cell-based; details: TDE = time-dependent effect; how it was run: as §2
[12] = tested on: MV4-11; experiment: Cell cycle arrest in human MV4-11 cells assessed as accumulation at G1 phase after 72 hrs by propidium iodide staining-based flow cytometry; assay type: functional
How it was run: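 MV4-11 cells in 6-well plates with compound or DMSO control, harvested at 72 h. Fixed overnight in 70% ethanol at 4°C, washed with PBS, stained 30 min at room temperature with propidium iodide/RNase buffer, analysed by flow cytometry. Mean ± SD of three replicates.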

[13] = tested on: MV4-11; experiment: Downregulation of MEIS1 mRNA levels in human MV4-11 cells by qRT-PCR analysis; assay type: functional, cell-based
How it was run: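 MV4-11 cells treated with compound. mRNA measured by SYBR Green qRT-PCR with B2M as internal control. Fold change from ΔΔCt. Samples run in triplicate, mean ± SD.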

Compound `CN(CCN)Cc1ccccc1Sc1ccccc1Cl` has an IC50 [1] of 5.3 nM, an IC50 [2] of 1.1 nM and an IC50 [3] of 1.2 nM. For the same compound, the inhibition [4] was “Active”, the inhibition [5] was “Active” and the inhibition [6] was “Active”. The inhibition [7] was “Active”, the Activity [8] was “Dose-dependent effect” and the Activity [9] was “Dose-dependent effect”. For the same compound, the Activity [10] was “Dose-dependent effect”, the Activity [11] was “Tde” and the Activity [12] was “Dose-dependent effect”. For the same compound, the Activity [13] was “Dose-dependent effect”.

From ChEMBL document CHEMBL4024748, “Development of Potent Type I Protein Arginine Methyltransferase (PRMT) Inhibitors of Leukemia Cell Proliferation” (J Med Chem, 2017)
